In brackets after ≈: the same amount, converted by molar mass. Activity calls are given as the source filed them. No cut-off for these calls is given here.
Assays:
Pseudomonas aeruginosa [1] = assay: Antibacterial activity against Pseudomonas aeruginosa isolate 869 by microdilution method; assay type: functional
Pseudomonas aeruginosa [2] = assay: Antibacterial activity against Pseudomonas aeruginosa isolate 1005 by microdilution method; assay type: functional
Procedure, shortened: (§1)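 CLSI broth microdilution in cation-adjusted Mueller-Hinton broth (20–25 mg/liter Ca, 10–12.5 mg/liter Mg). Standard inoculum 10⁵ CFU/ml, incubated in ambient air. Clinical hospital isolates.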

Pseudomonas aeruginosa [3] = assay: Antibacterial activity against Pseudomonas aeruginosa isolate 1036 by microdilution method; assay type: functional
Pseudomonas aeruginosa [4] = assay: Antibacterial activity against Pseudomonas aeruginosa isolate 944 by microdilution method; assay type: functional; procedure, shortened: as §1
Pseudomonas aeruginosa [5] = assay: Antibacterial activity against Pseudomonas aeruginosa isolate 1050 by microdilution method; assay type: functional; procedure, shortened: as §1
Pseudomonas aeruginosa [6] = assay: Antibacterial activity against Pseudomonas aeruginosa isolate 988 by microdilution method; assay type: functional
[7] = fT>MIC in human infected with Pseudomonas aeruginosa isolate 1029 at 500 mg administered as 1 hr infusion; assay type: functional
[8] = fT>MIC in human infected with Pseudomonas aeruginosa isolate 1055 at 500 mg administered as 1 hr infusion; assay type: functional
[9] = fT>MIC in human infected with Pseudomonas aeruginosa isolate 896 at 500 mg administered as 1 hr infusion; assay type: functional
[10] = fT>MIC in human infected with Pseudomonas aeruginosa isolate 936 at 500 mg administered as 1 hr infusion; assay type: functional
[11] = fT>MIC in human infected with Pseudomonas aeruginosa isolate 979 at 500 mg administered as 4 hr infusion; assay type: functional
[12] = fT>MIC in human infected with Pseudomonas aeruginosa isolate 931 at 500 mg administered as 4 hr infusion; assay type: functional
[13] = fT>MIC in human infected with Pseudomonas aeruginosa isolate 936 at 500 mg administered as 4 hr infusion; assay type: functional
[14] = fT>MIC in human infected with Pseudomonas aeruginosa isolate 988 at 500 mg administered as 4 hr infusion; assay type: functional
[15] = fT>MIC in human infected with Pseudomonas aeruginosa isolate 927 at 500 mg administered as 4 hr infusion; assay type: functional
[16] = fT>MIC in neutropenic mouse infected with Pseudomonas aeruginosa isolate 886 at 500 mg administered as 1 hr infusion; assay type: functional
Procedure, shortened: (§2)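 Free-drug time above MIC simulated from one-compartment mouse serum PK (25.2% protein binding). The mice were cyclophosphamide-neutropenic and uranyl nitrate-renally impaired. Regimen was subcutaneous 10, 15, 2.5, 1.25, 0.5, 0.25 mg/kg at 0, 0.5, 2.5, 4, 5.5, 7 h, repeated every 8 h over 24 h.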

[17] = fT>MIC in neutropenic mouse infected with Pseudomonas aeruginosa isolate 1082 at 500 mg administered as 1 hr infusion; assay type: functional; procedure, shortened: as §2
[18] = fT>MIC in neutropenic mouse infected with Pseudomonas aeruginosa isolate 1062 at 500 mg administered as 4 hr infusion; assay type: functional
Procedure, shortened: (§3)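 Mouse fT>MIC was modelled with first-order one-compartment serum PK and 25.2% binding. Mice were neutropenic (cyclophosphamide) with uranyl nitrate renal impairment. Subcutaneous doses were 5.5, 2.25, 4.5, 4.5, 4.5, 4.5, 0.75, 0.375 mg/kg at 0, 0.5, 1.5, 2.5, 3.5, 4.5, 6, 7.5 h per 8-h interval over 24 h.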

[19] = fT>MIC in neutropenic mouse infected with Pseudomonas aeruginosa isolate 931 at 500 mg administered as 4 hr infusion; assay type: functional; procedure, shortened: as §3
[20] = fT>MIC in neutropenic mouse infected with Pseudomonas aeruginosa isolate 1006 at 500 mg administered as 4 hr infusion; assay type: functional
[21] = Cmax in Pseudomonas aeruginosa ATCC 27853 infected neutropenic ICR mouse at 50 mg/kg, sc administered as single dose 2 hrs postinfection by HPLC; assay type: ADME, organism-based; set-up: dose 50 mg/kg, route subcutaneous; details: in vivo
Procedure, shortened: (§4)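 Neutropenic mice (cyclophosphamide ip 150 and 100 mg/kg, 4 and 1 days before inoculation) with uranyl nitrate 5 mg/kg ip 3 days before, for renal impairment. Thigh infection with ATCC 27853 at 10⁶ CFU/ml, 0.1 ml per thigh. Single sc doses 2 h later. Intracardiac blood from 6–12 mice per time point, eight time points over 4 h. Serum assayed by HPLC (linear 0.5–40 μg/ml). One-compartment first-order fit.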

[22] = Tmax in Pseudomonas aeruginosa ATCC 27853 infected neutropenic ICR mouse at 10 mg/kg, sc administered as single dose 2 hrs postinfection by HPLC; assay type: ADME, organism-based; set-up: dose 10 mg/kg, route subcutaneous; details: in vivo; procedure, shortened: as §4
[23] = Half-life in Pseudomonas aeruginosa ATCC 27853 infected neutropenic ICR mouse at 10 mg/kg, sc administered as single dose 2 hrs postinfection; assay type: ADME, organism-based; set-up: dose 10 mg/kg, route subcutaneous; details: in vivo; procedure, shortened: as §4
[24] = Half-life in Pseudomonas aeruginosa ATCC 27853 infected neutropenic ICR mouse at 50 mg/kg, sc administered as single dose 2 hrs postinfection; assay type: ADME, organism-based; set-up: dose 50 mg/kg, route subcutaneous; details: in vivo; procedure, shortened: as §4
[25] = Cmax in Pseudomonas aeruginosa ATCC 27853 infected neutropenic ICR mouse at 500 mg administered as 1 hr infusion; assay type: ADME, organism-based; set-up: dose 500 mg; details: in vivo, iv
[26] = Cmax in healthy human at 500 mg administered as 1 hr infusion; assay type: ADME, organism-based; set-up: dose 500 mg; details: in vivo, iv
[27] = AUC in Pseudomonas aeruginosa ATCC 27853 infected neutropenic ICR mouse at 500 mg administered as 1 hr infusion; assay type: ADME, organism-based; details: plasma, iv
Pseudomonas aeruginosa [28] = assay: Antibacterial activity against Pseudomonas aeruginosa isolate 931 at 4 ug/ml after 24 hrs; assay type: functional, organism-based
Pseudomonas aeruginosa [29] = assay: Antibacterial activity against Pseudomonas aeruginosa isolate 931 by fractionation study; assay type: functional

**Q.** Which results are given for `C[C@@H](O)[C@H]1C(=O)N2C(C(=O)O)=C(S[C@@H]3CN[C@H](CNS(N)(=O)=O)C3)[C@H](C)[C@H]12` [DORIPENEM]?
**A.** MIC (Pseudomonas aeruginosa [1]): 0.25 µg/mL (≈ 0.595 µM); MIC (Pseudomonas aeruginosa [2]): 1 µg/mL (≈ 2.38 µM); MIC (Pseudomonas aeruginosa [3]): 2 µg/mL (≈ 4.76 µM); MIC (Pseudomonas aeruginosa [4]): 4 µg/mL (≈ 9.51 µM); MIC (Pseudomonas aeruginosa [5]): 4 µg/mL (≈ 9.51 µM); MIC (Pseudomonas aeruginosa [6]): 8 µg/mL (≈ 19 µM); fT>MIC [7]: 100%; fT>MIC [8]: 72.5%; fT>MIC [9]: 17.5%; fT>MIC [10]: 17.5%; fT>MIC [11]: 65%; fT>MIC [12]: 55%; fT>MIC [13]: 0%; fT>MIC [14]: 0%; fT>MIC [15]: 0%; fT>MIC [16]: 90%; fT>MIC [17]: 55%; fT>MIC [18]: 95%; fT>MIC [19]: 52.5%; fT>MIC [20]: 0%; Cmax [21]: 59700 ng/mL; Tmax [22]: 15 min; half-life [23]: 24.6 min; half-life [24]: 20.4 min; Cmax [25]: 28400 ng/mL; Cmax [26]: 21800 ng/mL; AUC at 1 h [27]: 37600 ng·h/mL; Activity (Pseudomonas aeruginosa [28]): inactive; MIC (Pseudomonas aeruginosa [29]): 3 µg/mL (≈ 7.13 µM)
